# Reference: ChEMBL document CHEMBL4270555, “Synthesis and biological evaluation of magnolol derivatives as melatonergic receptor agonists with potential use in depression” (Eur J Med Chem, 2018)
# The source made the active and inactive calls. The rule behind the calls is not given here.
# Experiments:
# Mus musculus [1] = test: Increase in norepinephrine level in Kunming mouse thalamus at 40 mg/kg, po treated for 7 days by HPLC-ECD analysis; format: functional, organism-based
# Summary of the method: (§1)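 Male Kunming mice (18–20 g) given vehicle or 40 mg/kg for 7 days, then killed by cervical dislocation. Frontal cortex, hippocampus, striatum, hypothalamus and thalamus dissected on ice, homogenized in ice-cold 0.2 M perchloric acid with 0.1 mM EDTA, centrifuged 15,000 rpm, 20 min, 4 °C. Supernatant analysed by HPLC-ECD at +0.50 V; phosphate/octanesulfonate mobile phase pH 3.0 with 12% methanol. Levels in ng/g, mean ± SEM.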
# Mus musculus [2] = test: Effect on 5-hydroxytryptamine level in Kunming mouse frontal cortex at 40 mg/kg, po treated for 7 days by HPLC-ECD analysis; format: functional, organism-based; summary of the method: as §1
# Mus musculus [3] = test: Decrease in dopamine level in Kunming mouse hippocampus at 40 mg/kg, po treated for 7 days by HPLC-ECD analysis; format: functional, organism-based
# Summary of the method: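 Male Kunming mice received vehicle or 40 mg/kg for 7 days, then were killed by cervical dislocation and the brain regions dissected on ice. Tissue was homogenized in ice-cold 0.2 M perchloric acid with 0.1 mM EDTA and centrifuged at 15,000 rpm, 20 min, 4 °C. Supernatant was analyzed by HPLC-ECD (+0.50 V; phosphate/octanesulfonate mobile phase, pH 3.0). Results in ng/g, mean ± SEM.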
# Rattus norvegicus [4] = test: Toxicity in Sprague-Dawley rat assessed as change in breathing rate at 2000 mg/kg, po measured continuously for first 4 hrs followed by measured every hour for next 24 hrs and at 6 hrs intervals for following 48 hrs post dose; format: organism-based; conditions: in vivo
# Summary of the method: (§2)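 Followed OECD 425 in adult SD rats (180–220 g), three groups of six. Vehicle control received 0.5% CMC-Na orally; separate male and female groups received 2000 mg/kg orally. Endpoints observed: behaviour, breathing, cutaneous effects, sensory nervous system responses, gastrointestinal effects and deaths.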
# Rattus norvegicus [5] = test: Toxicity in Sprague-Dawley rat assessed as caustic injuries at 2000 mg/kg, po measured over 4 hrs; format: organism-based; conditions: in vivo
# Summary of the method: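 Following OECD 425, adult SD rats (180–220 g), six per group: vehicle (0.5% CMC-Na) controls, plus males and females given 2000 mg/kg orally. Watched continuously for 4 h for behaviour, breathing, cutaneous, sensory and gastrointestinal signs, then hourly to 24 h and every 6 h for the next 48 h.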
# Rattus norvegicus [6] = test: Toxicity in Sprague-Dawley rat assessed as death at 2000 mg/kg, po measured continuously for first 4 hrs followed by measured every hour for next 24 hrs and at 6 hrs intervals for following 48 hrs post dose; format: organism-based; conditions: in vivo; summary of the method: as §2
# [7] = Toxicity in po dosed Sprague-Dawley rat measured continuously for first 4 hrs followed by measured every hour for next 24 hrs and at 6 hrs intervals for following 48 hrs post dose; format: organism-based; conditions: in vivo; summary of the method: as §2
# [8] = Drug metabolism in Sprague-Dawley rat urine assessed as 2'-hydroxy-5'-(1-hydroxyallyl)-5-propylbiphenyl-2-yl hydrogen sulfate formation at 100 mg/kg, po by UPLC-IT-TOF-MS analysis; format: ADME, organism-based; conditions: in vivo
# Summary of the method: (§3)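 Male/unspecified SD rats (n = 6) housed individually in metabolic cages, dosed orally at 100.0 mg/kg; controls given 0.5% CMC-Na orally. Plasma, urine and faeces collected. LC-IT-TOF-MS on C18 column at 30 °C, formic acid (0.05%) water/acetonitrile gradient 5–100% B over 18 min, 0.2 mL/min; positive and negative ion modes with automatic MS/MS.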
# [9] = Drug metabolism in Sprague-Dawley rat plasma assessed as (2S,3S,4S,5R,6S)-6-(5'-allyl-5-(1-hydroxyallyl)-2'-((2S,3R,4S,5S,6R)-3,4,5-trihydroxy-6-(hydroxymethyl)tetrahydro-2H-pyran-2-yloxy)biphenyl-2-yloxy)-3,4,5-trihydroxytetrahydro-2H-pyran-2-carboxylic acid formation at 100 mg/kg, po by UPLC-IT-TOF-MS analysis; format: ADME, organism-based; conditions: in vivo
# Summary of the method: (§4)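 Rats (n = 6) housed in metabolic cages received 100.0 mg/kg orally; controls received 0.5% CMC-Na. Plasma, urine and faeces were collected and analyzed by LC-IT-TOF-MS on a C18 column at 30 °C. Gradient 5–100% acetonitrile with 0.05% formic acid over 18 min at 0.2 mL/min; positive and negative ion MS/MS.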
# [10] = Drug metabolism in Sprague-Dawley rat urine assessed as (2S,3S,4S,5R,6S)-3,4,5-trihydroxy-6-(5-(1-hydroxyallyl)-5'-(2-hydroxypropyl)-2'-methoxybiphenyl-2-yloxy)tetrahydro-2H-pyran-2-carboxylic acid formation at 100 mg/kg, po by UPLC-IT-TOF-MS analysis; format: ADME, organism-based; conditions: in vivo; summary of the method: as §3
# [11] = Drug metabolism in Sprague-Dawley rat plasma assessed as 5-allyl-5'-(1-hydroxyallyl)-2'-((2S,3R,4S,5S,6R)-3,4,5-trihydroxy-6-(hydroxymethyl)tetrahydro-2H-pyran-2-yloxy)biphenyl-2-yl hydrogen sulfate formation at 100 mg/kg, po by UPLC-IT-TOF-MS analysis; format: ADME, organism-based; conditions: in vivo; summary of the method: as §3
# [12] = Drug metabolism in Sprague-Dawley rat plasma assessed as (2S,3S,4S,5R,6S)-6-(5-acryloyl-2'-hydroxy-5'-(1-hydroxyallyl)biphenyl-2-yloxy)-3,4,5-trihydroxytetrahydro-2H-pyran-2-carboxylic acid formation at 100 mg/kg, po by UPLC-IT-TOF-MS analysis; format: ADME, organism-based; conditions: in vivo; summary of the method: as §4
# [13] = Drug metabolism in Sprague-Dawley rat urine assessed as (2S,3S,4S,5R,6S)-6-(5-acryloyl-2'-hydroxy-5'-(1-hydroxyallyl)biphenyl-2-yloxy)-3,4,5-trihydroxytetrahydro-2H-pyran-2-carboxylic acid formation at 100 mg/kg, po by UPLC-IT-TOF-MS analysis; format: ADME, organism-based; conditions: in vivo; summary of the method: as §3
# [14] = Drug metabolism in Sprague-Dawley rat plasma assessed as 2S,3S,4S,5R,6S)-6-(5,5'-diallyl-2'-((2S,3R,4S,5S,6R)-3,4,5-trihydroxy-6-(hydroxymethyl)tetrahydro-2H-pyran-2-yloxy)biphenyl-2-yloxy)-3,4,5-trihydroxytetrahydro-2H-pyran-2-carboxylic acid formation at 100 mg/kg, po by UPLC-IT-TOF-MS analysis; format: ADME, organism-based; conditions: in vivo; summary of the method: as §4
# [15] = Drug metabolism in Sprague-Dawley rat urine assessed as 2S,3S,4S,5R,6S)-6-(5,5'-diallyl-2'-((2S,3R,4S,5S,6R)-3,4,5-trihydroxy-6-(hydroxymethyl)tetrahydro-2H-pyran-2-yloxy)biphenyl-2-yloxy)-3,4,5-trihydroxytetrahydro-2H-pyran-2-carboxylic acid formation at 100 mg/kg, po by UPLC-IT-TOF-MS analysis; format: ADME, organism-based; conditions: in vivo; summary of the method: as §3
# [16] = Drug metabolism in Sprague-Dawley rat feces assessed as 1-(5'-allyl-2'-hydroxy-6-((2S,3R,4S,5S,6R)-3,4,5-trihydroxy-6-(hydroxymethyl)tetrahydro-2H-pyran-2-yloxy)biphenyl-3-yl)prop-2-en-1-one formation at 100 mg/kg, po by UPLC-IT-TOF-MS analysis; format: ADME, organism-based; conditions: in vivo; summary of the method: as §4
# [17] = Drug level in Sprague-Dawley rat plasma at 100 mg/kg, po by UPLC-IT-TOF-MS analysis; format: ADME, organism-based; conditions: in vivo; summary of the method: as §4
# [18] = Drug metabolism in Sprague-Dawley rat urine assessed as (2S,3R,4S,5S,6R)-2-(5,5'-diallyl-2'-methoxybiphenyl-2-yloxy)-6-(hydroxymethyl)tetrahydro-2H-pyran-3,4,5-triol formation at 100 mg/kg, po by UPLC-IT-TOF-MS analysis; format: ADME, organism-based; conditions: in vivo; summary of the method: as §3
smiles,measurement,setting,value
C=CCc1ccc(O)c(-c2cc(CC=C)ccc2O[C@@H]2O[C@H](CO)[C@@H](O)[C@H](O)[C@H]2O)c1,Activity,Mus musculus [1],Active
same,Activity,Mus musculus [2],inactive
same,Activity,Mus musculus [3],Active
same,Activity,Rattus norvegicus [4],Non-Toxic
same,Activity,Rattus norvegicus [5],Non-Toxic
same,Activity,Rattus norvegicus [6],Non-Toxic
same,LD50 at 76 h,[7],> 2000 mg/kg
same,Drug metabolism,[8],Metabolite_Notdetected
same,Drug metabolism,[9],Metabolite_Notdetected
same,Drug metabolism,[10],Metabolite_Detected
same,Drug metabolism,[11],Metabolite_Notdetected
same,Drug metabolism,[12],Metabolite_Notdetected
same,Drug metabolism,[13],Metabolite_Detected
same,Drug metabolism,[14],Metabolite_Notdetected
same,Drug metabolism,[15],Metabolite_Detected
same,Drug metabolism,[16],Metabolite_Notdetected
same,Drug uptake,[17],Active
same,Drug metabolism,[18],Metabolite_Detected
